This note sets out measurements from ChEMBL document CHEMBL3804827, “Synthesis, biological evaluation and structure-activity relationship of 2-styrylquinazolones as anti-tubercular agents” (Bioorg Med Chem Lett, 2016).

In brackets after ≈: the same amount, converted by molar mass. Bounds are passed on as bounds.

In series [1] the test system is Mycobacterium tuberculosis. The series is described as follows: Antimycobacterial activity against Mycobacterium tuberculosis H37Rv ATCC 27294 after 7 days by Alamar blue assay. In kind it is functional. Particulars: H37Rv ATCC 27294, 168 h.
Series [2] can be described thus: Selectivity index, ratio of CC50 for African green monkey Vero cells to IC90 for Mycobacterium tuberculosis H37Rv ATCC 27294. The class given is toxicity, cell-based. The conditions noted are these: read-out: Selectivity Index.
For series [3], the system named is Mycobacterium tuberculosis. The series is described as follows: Antimycobacterial activity against Mycobacterium tuberculosis H37Rv ATCC 27294 after 28 days by two fold serial dilution method. In kind it is functional. The conditions noted are these: H37Rv ATCC 27294, 672 h. The gist of the method: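 M. tuberculosis H37Rv (ATCC 27294) in vitro; MIC taken as the lowest concentration in µg/mL giving 99% growth inhibition. Determined in triplicate at pH 7.4, with standard drugs (INH, R, E, Z, Cfx) run alongside.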

The nature of series [4]: Selectivity index, ratio of cytotoxicity against HEK293T cells to MIC for Mycobacterium tuberculosis H37Rv ATCC 27294. In kind it is toxicity, cell-based, HEK-293T. Particulars: human, read-out: Selectivity Index. The method in brief: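 HEK-293T human embryonic kidney cells were exposed to 50 µg/mL and read by MTT as % inhibition. The index relates this cytotoxicity to the MIC against M. tuberculosis H37Rv ATCC 27294, defined as 99% growth inhibition.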

The test system of another series is Staphylococcus aureus. The series is described as follows: Antibacterial activity against Staphylococcus aureus NRS70 after 16 to 20 hrs by two-fold serial dilution method. The class given is functional.

The IC90 is the concentration at which the effect reaches the 90% level. For `O=c1c2ccccc2nc(/C=C/c2ccc([N+](=O)[O-])o2)n1CCCO`, in series [1], the IC90 is less than 0.1 µg/mL. Moreover, the selectivity ratio in series [2] was more than 150.
By MIC99 is commonly meant the lowest concentration that inhibits either 99% of growth or 99% of the strains tested, depending on the study. In series [3], `O=c1c2ccccc2nc(/C=C/c2ccccc2)n1-c1ccccc1` registered an MIC99 of 3.12 µg/mL (≈ 9.63 µM). In addition, in series [4], the selectivity ratio is more than 16.
Molecule `COc1ccc(/C=C/c2nc3ccccc3c(=O)n2-c2ccc(C)cc2)cc1` showed an MIC99 in series [3] of 12.5 µg/mL (≈ 33.9 µM).
The same measure, in the same setting: with `O=c1c2ccccc2nc(/C=C/c2ccc(Cl)cc2)n1-c1ccccc1` the figure was 12.5 µg/mL (≈ 34.8 µM); with `COc1ccc(/C=C/c2nc3ccccc3c(=O)n2-c2ccc(SC)cc2)cc1`, more than 25 µg/mL; with `O=c1c2ccccc2nc(/C=C/c2ccccc2)n1-c1ccc(F)cc1`, 25 µg/mL (≈ 73 µM).
Still for that read-out and setting: as for `CSc1ccc(-n2c(/C=C/c3ccc(N(C)C)cc3)nc3ccccc3c2=O)cc1`, the figure is 12.5 µg/mL (≈ 30.2 µM); as for `CSc1ccc(-n2c(/C=C/c3ccc(F)cc3)nc3ccccc3c2=O)cc1`, 12.5 µg/mL (≈ 32.2 µM).
Take `O=c1c2ccccc2nc(/C=C/c2ccc(F)cc2)n1-c1ccc(Cl)cc1`: the MIC99 in series [3] worked out at 6.25 µg/mL (≈ 16.6 µM). In addition, the selectivity ratio in series [4] is more than 8.
`O=c1c2ccccc2nc(/C=C/c2cccs2)n1-c1ccccc1` returned an MIC99 in series [3] of 3.12 µg/mL (≈ 9.46 µM). For the same molecule, the selectivity ratio in series [4] is less than 16.
For `O=c1c2ccccc2nc(/C=C/c2ccccc2)n1-c1ccc(Cl)cc1`, in series [3], the MIC99 was 12.5 µg/mL (≈ 34.8 µM).
In the case of `O=c1c2ccccc2nc(/C=C/c2ccc([N+](=O)[O-])o2)n1-c1cccc(O)c1`, it took 1.02 µg/mL (≈ 2.72 µM) to reach the 90% level in series [1] (IC90). Besides, the selectivity ratio in series [2] is more than 14.7.
In turn, `O=c1c2ccccc2nc(/C=C/c2ccc(Cl)cc2)n1-c1ccc(Cl)cc1` came in with an MIC99 in series [3] of more than 25 µg/mL.
In series [3], `O=c1c2ccccc2nc(/C=C/c2c(O)cccc2O)n1-c1ccccc1` returned an MIC99 of 6.25 µg/mL (≈ 17.5 µM). Also, the selectivity ratio in series [4] was more than 8.
Molecule `O=c1c2ccccc2nc(/C=C/c2ccccc2)n1-c1ccc(Br)cc1` came in with an MIC99 in series [3] of 6.25 µg/mL (≈ 15.5 µM). Further, in series [4], the selectivity ratio is more than 8.
In series [3], `COc1cc(/C=C/c2nc3ccccc3c(=O)n2-c2ccccc2)cc(OC)c1OC` registered an MIC99 of 0.78 µg/mL (≈ 1.88 µM). Also, the selectivity ratio in series [4] was more than 64.
For the molecule `Cc1ccc(-n2c(/C=C/c3ccc(F)cc3)nc3ccccc3c2=O)cc1`, the MIC99 in series [3] was more than 25 µg/mL.
`COc1ccc(-n2c(/C=C/c3ccccc3)nc3ccccc3c2=O)cc1` gave an MIC99 in series [3] of 1.56 µg/mL (≈ 4.4 µM). Also, the selectivity ratio in series [4] is more than 32.
Regarding `O=c1c2ccccc2nc(/C=C/c2ccc(Cl)cc2)n1-c1ccc(F)cc1`, the MIC99 in series [3] came out at 12.5 µg/mL (≈ 33.2 µM).
In series [3], `COc1ccc(-n2c(/C=C/c3cccs3)nc3ccccc3c2=O)cc1` displayed an MIC99 of 1.56 µg/mL (≈ 4.33 µM). Besides, the selectivity ratio in series [4] was more than 32.
In series [3], `COc1cc(-n2c(/C=C/c3cccs3)nc3ccccc3c2=O)cc(OC)c1OC` displayed an MIC99 of 6.25 µg/mL (≈ 14.9 µM). Also, in series [4], the selectivity ratio is less than 8.
For `COc1ccc(/C=C/c2nc3ccccc3c(=O)n2-c2ccc(OC)cc2)cc1`, in that order: 1.56 µg/mL (≈ 4.06 µM) and more than 32.
For `CSc1ccc(-n2c(/C=C/c3ccc(Cl)cc3)nc3ccccc3c2=O)cc1`, the MIC99 in series [3] turned out to be 12.5 µg/mL (≈ 30.9 µM).
On to `COc1cc(-n2c(/C=C/c3ccco3)nc3ccccc3c2=O)cc(OC)c1OC`, for which the MIC99 in series [3] was 3.12 µg/mL (≈ 7.73 µM). Also, the selectivity ratio in series [4] is more than 16.
For `CSc1ccc(/C=C/c2nc3ccccc3c(=O)n2-c2ccccc2)cc1`, the MIC99 in series [3] is 3.12 µg/mL (≈ 8.44 µM). In addition, the selectivity ratio in series [4] was less than 16.
For `Cc1ccc(/C=C/c2nc3ccccc3c(=O)n2-c2ccc(C)cc2)cc1`, in that order: 3.12 µg/mL (≈ 8.87 µM) and more than 16.
Regarding `COc1cc(-n2c(/C=C/c3ccccc3)nc3ccccc3c2=O)cc(OC)c1OC`, the MIC99 in series [3] amounted to 0.78 µg/mL (≈ 1.88 µM). Besides, the selectivity ratio in series [4] is more than 64.
Turning to `COc1ccc(/C=C/c2nc3ccccc3c(=O)n2-c2ccccc2)cc1`, in series [3], the MIC99 amounted to 12.5 µg/mL (≈ 35.3 µM).
As to `O=c1c2ccccc2nc(/C=C/c2ccc(F)cc2)n1-c1ccc(Br)cc1`, the MIC99 in series [3] turned out to be 6.25 µg/mL (≈ 14.8 µM).
On to `COc1cc(-n2c(/C=C/c3ccc(SC)cc3)nc3ccccc3c2=O)cc(OC)c1OC`, for which the MIC99 in series [3] turned out to be 0.4 µg/mL (≈ 0.869 µM). The selectivity ratio in series [4] is more than 125.
Regarding `O=c1c2ccccc2nc(/C=C/c2ccc(F)cc2)n1-c1ccccc1`, the MIC99 in series [3] was found to be 25 µg/mL (≈ 73 µM).
The molecule `O=c1c2ccccc2nc(/C=C/c2ccc(OCc3ccccc3)cc2)n1-c1ccccc1` yielded an MIC99 in series [3] of 12.5 µg/mL (≈ 29 µM).
`COc1ccc(-n2c(/C=C/c3ccco3)nc3ccccc3c2=O)cc1` returned an MIC99 in series [3] of 6.25 µg/mL (≈ 18.1 µM). Besides, the selectivity ratio in series [4] was less than 8.
In series [3], `COc1cc(/C=C/c2nc3ccccc3c(=O)n2-c2ccc(SC)cc2)cc(OC)c1OC` yielded an MIC99 of more than 25 µg/mL.
Usually MIC stands for the lowest concentration that inhibits growth of the organism. Molecule `N#Cc1ccc(/C=C/c2nc3ccccc3c(=O)n2-c2cccc(C(=O)O)c2)cc1` came in with a minimal inhibitory concentration (MIC) in the series with Staphylococcus aureus of 2 µg/mL (≈ 5.08 µM).
In turn, `O=c1c2ccccc2nc(/C=C/c2ccco2)n1-c1ccccc1` returned an MIC99 in series [3] of 12.5 µg/mL (≈ 39.8 µM).
The molecule `O=c1c2ccccc2nc(/C=C/c2ccc(F)cc2)n1-c1ccc(F)cc1` had an MIC99 in series [3] of more than 25 µg/mL.
`COc1cc(-n2c(/C=C/c3ccc(Cl)cc3)nc3ccccc3c2=O)cc(OC)c1OC` returned an MIC99 in series [3] of 3.12 µg/mL (≈ 6.96 µM). Further, the selectivity ratio in series [4] was more than 16.
Take `O=c1c2ccccc2nc(/C=C/c2ccc(Cl)cc2)n1-c1ccc(Cc2ccccc2)cc1`: in series [3], the MIC99 was determined as 3.12 µg/mL (≈ 6.96 µM).
Molecule `COc1ccc(/C=C/c2nc3ccccc3c(=O)n2-c2cc(OC)c(OC)c(OC)c2)cc1` came in with an MIC99 in series [3] of 12.5 µg/mL (≈ 28.1 µM).
The molecule `Cc1ccc(-n2c(/C=C/c3ccccc3)nc3ccccc3c2=O)cc1` showed an MIC99 in series [3] of more than 25 µg/mL.
The same measure, in the same setting: as for `Cc1ccc(-n2c(/C=C/c3ccc(Cl)cc3)nc3ccccc3c2=O)cc1`, the figure is 25 µg/mL (≈ 67.1 µM).
Consider `Cc1ccc(/C=C/c2nc3ccccc3c(=O)n2-c2ccc(F)cc2)cc1`, for which the MIC99 in series [3] is 6.25 µg/mL (≈ 17.5 µM). Moreover, the selectivity ratio in series [4] is more than 8.
On to `CSc1ccc(-n2c(/C=C/c3ccc(OC(C)=O)cc3)nc3ccccc3c2=O)cc1`, for which the MIC99 in series [3] came out at 6.25 µg/mL (≈ 14.6 µM).
In series [3], `COc1ccc(-n2c(/C=C/c3ccc(Cl)cc3)nc3ccccc3c2=O)cc1` registered an MIC99 of 3.12 µg/mL (≈ 8.04 µM). For the same molecule, the selectivity ratio in series [4] is less than 16.
`COc1cc(-n2c(/C=C/c3ccc(F)cc3)nc3ccccc3c2=O)cc(OC)c1OC` had an MIC99 in series [3] of 6.25 µg/mL (≈ 14.5 µM). Moreover, the selectivity ratio in series [4] is more than 8.
On the same counts, the results for `CSc1ccc(-n2c(/C=C/c3ccccc3)nc3ccccc3c2=O)cc1` are 0.78 µg/mL (≈ 2.11 µM) and more than 64.
For `CSc1ccc(-n2c(/C=C/c3ccco3)nc3ccccc3c2=O)cc1`, the MIC99 in series [3] is 6.25 µg/mL (≈ 17.3 µM). Further, the selectivity ratio in series [4] is more than 8.
In the case of `CSc1ccc(-n2c(/C=C/c3cccs3)nc3ccccc3c2=O)cc1`, in series [3], the MIC99 turned out to be 6.25 µg/mL (≈ 16.6 µM). Besides, the selectivity ratio in series [4] is more than 8.
As to `CC[C@@H](CO)NCCN[C@@H](CC)CO` [ETHAMBUTOL], in series [3], the MIC99 was found to be 1.56 µg/mL (≈ 7.64 µM).
On to `NNC(=O)c1ccncc1` [ISONIAZID], for which, in series [3], the MIC99 was 0.098 µg/mL (≈ 0.715 µM).
For `NC(=O)c1cnccn1` [PYRAZINAMIDE], the MIC99 in series [3] amounted to 6.25 µg/mL (≈ 50.8 µM).
Still for that read-out and setting: with `CO[C@H]1/C=C/O[C@@]2(C)Oc3c(C)c(O)c4c(O)c(c(/C=N/N5CCN(C)CC5)c(O)c4c3C2=O)NC(=O)/C(C)=C\C=C\[C@H](C)[C@H](O)[C@@H](C)[C@@H](O)[C@@H](C)[C@H](OC(C)=O)[C@@H]1C` [RIFAMPIN] the figure was 0.197 µg/mL (≈ 0.239 µM).
